Measurements taken from article PMC7145530 (Nucleic Acids Research, 2019).
Like-named read-outs stand apart in the source and are kept apart here.

Experiments:
ALKBH3 [1] = target: T1, ALKBH3 (Homo sapiens, UniProt Q96Q83); assay: Isothermal titration calorimetry; type: binding; conditions: ITC, 25°C; 1 mM peptide into 15 μM ALKBH3
T1 sequence (Q96Q83 1-286): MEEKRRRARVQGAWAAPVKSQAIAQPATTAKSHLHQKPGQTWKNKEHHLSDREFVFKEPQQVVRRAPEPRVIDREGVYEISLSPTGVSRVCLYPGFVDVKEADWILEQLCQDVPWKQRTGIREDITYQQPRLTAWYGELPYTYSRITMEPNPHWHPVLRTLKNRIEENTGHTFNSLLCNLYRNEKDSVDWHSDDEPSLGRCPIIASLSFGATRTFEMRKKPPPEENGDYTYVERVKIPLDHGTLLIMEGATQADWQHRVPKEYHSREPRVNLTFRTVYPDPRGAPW

ALKBH3 [2] = target: T1, ALKBH3; assay: Yeast two-hybrid with ALKBH3; type: binding; conditions: strain pJ69-4A; growth on dropout plates and lacZ reporter
Summary of the method: (§1)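 Full-length ALKBH2 or ALKBH3 fused to Gal4 binding domain (pGBKT7) was co-transformed with Gal4 activation domain (pACT2) fusions of RAD51, RAD51B, RAD51C, RAD51D, XRCC2 or XRCC3, or empty vectors. Transformants were selected on SD -Leu -Trp plates at 30°C for 2–3 days, then spotted on -His (triple) or -His -Ade (quadruple) dropout plates. lacZ was scored qualitatively by X-gal filter assay.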

ALKBH2 = assay: Yeast two-hybrid with ALKBH2; type: binding, human; conditions: strain pJ69-4A; growth on dropout plates and lacZ reporter
Summary of the method: as §1

ALKBH3 [3] = target: T1, ALKBH3; assay: Demethylation assay by direct detection of formaldehyde; type: biochemical; conditions: ferrozine 1 mM or succinate 5 mM; ALKBH3 0.2 μM, RAD51C 4.0 μM
RAD51C = assay: Yeast two-hybrid of ALKBH3 fragments with RAD51C; type: binding, human; conditions: ALKBH3 fragments (pGBKT7) with pACT2-RAD51C
Summary of the method: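 Yeast co-transformed with Gal4 binding-domain (pGBKT7) and activation-domain constructs were plated on SD −Leu −Trp at 30°C for 2–3 days. HIS and ADE2 reporters were scored by spotting onto −Leu −Trp −His or −Leu −Trp −His −Ade plates. lacZ was checked qualitatively by X-gal filter assay.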

[4] = target: T2, His-tagged RAD51C (HIS-RAD51C) (human, UniProt O43502 1-376); assay: pull-down
T2 sequence (looked up): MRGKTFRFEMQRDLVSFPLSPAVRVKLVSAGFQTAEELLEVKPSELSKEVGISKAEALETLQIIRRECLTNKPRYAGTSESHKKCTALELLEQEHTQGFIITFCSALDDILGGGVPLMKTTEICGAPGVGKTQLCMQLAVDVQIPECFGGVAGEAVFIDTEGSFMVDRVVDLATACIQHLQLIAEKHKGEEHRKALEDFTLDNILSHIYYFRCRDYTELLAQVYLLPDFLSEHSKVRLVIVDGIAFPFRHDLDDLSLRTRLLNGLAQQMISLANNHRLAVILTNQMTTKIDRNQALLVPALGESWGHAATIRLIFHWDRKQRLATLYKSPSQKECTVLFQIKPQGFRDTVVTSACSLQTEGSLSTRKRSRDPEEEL

ALKBH3 [5] = target: T1, ALKBH3; assay: Steady-state; type: biochemical; conditions: 3′-tailed DNA 0.6–9.6 μM, ALKBH3 0.2 μM, RAD51C or RAD51CΔ42–52 4 μM, FDH-coupled
ALKBH3 [6] = target: T1, ALKBH3; conditions: ssDNA substrate; cited from earlier work
[7] = target: T3, ALKBH3 protein (recombinant, used for ITC) (human, UniProt Q96Q83 1-286); assay: ITC
T3 sequence (looked up): T1 sequence (Q96Q83 1-286)

QTAEELLEV [p33–41]
binding to ALKBH3 (ALKBH3 [1]): failed to bind ALKBH3 under these conditions

RAD51: human recombinase RAD51
yeast two-hybrid interaction with ALKBH3 (ALKBH3 [2]): not with RAD51
yeast two-hybrid interaction with ALKBH2 (ALKBH2): could not detect any interaction

O=S(=O)([O-])c1ccc(-c2nnc(-c3ccccn3)nc2-c2ccc(S(=O)(=O)[O-])cc2)cc1.[Na+].[Na+] [ferrozine, reference compound]
inhibition of ALKBH3 with RAD51C present (ALKBH3 [3]): presence of RAD51C could not alleviate the inhibitory effect of ferrozine and succinate

O=C(O)CCC(=O)O [succinate, reference compound]
inhibition of ALKBH3 with RAD51C present (ALKBH3 [3]): presence of RAD51C could not alleviate the inhibitory effect of ferrozine and succinate

B1: ΔNTD: remaining amino acid residues (67–376) of RAD51C (protein)
chain: ECLTNKPRYAGTSESHKKCTALELLEQEHTQGFIITFCSALDDILGGGVPLMKTTEICGAPGVGKTQLCMQLAVDVQIPECFGGVAGEAVFIDTEGSFMVDRVVDLATACIQHLQLIAEKHKGEEHRKALEDFTLDNILSHIYYFRCRDYTELLAQVYLLPDFLSEHSKVRLVIVDGIAFPFRHDLDDLSLRTRLLNGLAQQMISLANNHRLAVILTNQMTTKIDRNQALLVPALGESWGHAATIRLIFHWDRKQRLATLYKSPSQKECTVLFQIKPQGFRDTVVTSACSLQTEGSLSTRKRSRDPEEEL
modifications: left off: Gal4 activation domain, end not stated, kept
yeast two-hybrid interaction with ALKBH3 (ALKBH3 [2]): completely abrogated the interaction

B2: RAD51CΔ1–18 (protein)
chain: LSPAVRVKLVSAGFQTAEELLEVKPSELSKEVGISKAEALETLQIIRRECLTNKPRYAGTSESHKKCTALELLEQEHTQGFIITFCSALDDILGGGVPLMKTTEICGAPGVGKTQLCMQLAVDVQIPECFGGVAGEAVFIDTEGSFMVDRVVDLATACIQHLQLIAEKHKGEEHRKALEDFTLDNILSHIYYFRCRDYTELLAQVYLLPDFLSEHSKVRLVIVDGIAFPFRHDLDDLSLRTRLLNGLAQQMISLANNHRLAVILTNQMTTKIDRNQALLVPALGESWGHAATIRLIFHWDRKQRLATLYKSPSQKECTVLFQIKPQGFRDTVVTSACSLQTEGSLSTRKRSRDPEEEL
modifications: left off: Gal4 activation domain, end not stated, kept
yeast two-hybrid interaction with ALKBH3 (ALKBH3 [2]): remained unaffected

B3: RAD51C-NTD: NTD consisting of 1–66 amino acid residues (protein)
chain: MRGKTFRFEMQRDLVSFPLSPAVRVKLVSAGFQTAEELLEVKPSELSKEVGISKAEALETLQIIRR
modifications: left off: Gal4 activation domain, end not stated, kept
yeast two-hybrid interaction with ALKBH3 (ALKBH3 [2]): robust interaction

B4: ALKBH3 (amino acids 175–286): C-terminal segment of ALKBH3 (protein)
chain: SLLCNLYRNEKDSVDWHSDDEPSLGRCPIIASLSFGATRTFEMRKKPPPEENGDYTYVERVKIPLDHGTLLIMEGATQADWQHRVPKEYHSREPRVNLTFRTVYPDPRGAPW
modifications: left off: Gal4 DNA-binding domain, end not stated, kept
yeast two-hybrid interaction with RAD51C (RAD51C): interacted with RAD51C

B5: RAD51CΔ53–66 (protein)
chain: MRGKTFRFEMQRDLVSFPLSPAVRVKLVSAGFQTAEELLEVKPSELSKEVGIECLTNKPRYAGTSESHKKCTALELLEQEHTQGFIITFCSALDDILGGGVPLMKTTEICGAPGVGKTQLCMQLAVDVQIPECFGGVAGEAVFIDTEGSFMVDRVVDLATACIQHLQLIAEKHKGEEHRKALEDFTLDNILSHIYYFRCRDYTELLAQVYLLPDFLSEHSKVRLVIVDGIAFPFRHDLDDLSLRTRLLNGLAQQMISLANNHRLAVILTNQMTTKIDRNQALLVPALGESWGHAATIRLIFHWDRKQRLATLYKSPSQKECTVLFQIKPQGFRDTVVTSACSLQTEGSLSTRKRSRDPEEEL
modifications: left off: Gal4 activation domain, end not stated, kept
yeast two-hybrid interaction with ALKBH3 (ALKBH3 [2]): remained unaffected

B6: RAD51CΔ33–41 (protein)
chain: MRGKTFRFEMQRDLVSFPLSPAVRVKLVSAGFKPSELSKEVGISKAEALETLQIIRRECLTNKPRYAGTSESHKKCTALELLEQEHTQGFIITFCSALDDILGGGVPLMKTTEICGAPGVGKTQLCMQLAVDVQIPECFGGVAGEAVFIDTEGSFMVDRVVDLATACIQHLQLIAEKHKGEEHRKALEDFTLDNILSHIYYFRCRDYTELLAQVYLLPDFLSEHSKVRLVIVDGIAFPFRHDLDDLSLRTRLLNGLAQQMISLANNHRLAVILTNQMTTKIDRNQALLVPALGESWGHAATIRLIFHWDRKQRLATLYKSPSQKECTVLFQIKPQGFRDTVVTSACSLQTEGSLSTRKRSRDPEEEL
modifications: left off: Gal4 activation domain, end not stated, kept
yeast two-hybrid interaction with ALKBH3 (ALKBH3 [2]): partially affected

B7: GST-ALKBH3 fusion protein (natural protein, human, UniProt Q96Q83 1-286, looked up)
chain: T1 sequence (Q96Q83 1-286)
binding result [4]: binds

B8: ALKBH3: human oxidative demethylase ALKBH3, tag-less recombinant (protein)
chain: T1 sequence (Q96Q83 1-286)
modifications: left off: Gal4 DNA-binding domain, end not stated, kept
Km (ALKBH3 [5]): 1.4 µM
Km (ALKBH3 [6]): 1.9 µM
kcat/KM (ALKBH3 [6]): 14500 M⁻¹ s⁻¹

B9: RAD51CΔ19–32 (protein)
chain: MRGKTFRFEMQRDLVSFPQTAEELLEVKPSELSKEVGISKAEALETLQIIRRECLTNKPRYAGTSESHKKCTALELLEQEHTQGFIITFCSALDDILGGGVPLMKTTEICGAPGVGKTQLCMQLAVDVQIPECFGGVAGEAVFIDTEGSFMVDRVVDLATACIQHLQLIAEKHKGEEHRKALEDFTLDNILSHIYYFRCRDYTELLAQVYLLPDFLSEHSKVRLVIVDGIAFPFRHDLDDLSLRTRLLNGLAQQMISLANNHRLAVILTNQMTTKIDRNQALLVPALGESWGHAATIRLIFHWDRKQRLATLYKSPSQKECTVLFQIKPQGFRDTVVTSACSLQTEGSLSTRKRSRDPEEEL
modifications: left off: Gal4 activation domain, end not stated, kept
yeast two-hybrid interaction with ALKBH3 (ALKBH3 [2]): remained unaffected

KPSELSKEVGI [synthetic peptide p42–52 of RAD51C]
Kd [7]: 4 µM
stoichiometry N [7]: 1
